Here are results for 26 compounds from ChEMBL document CHEMBL3098097, “Design, synthesis and evaluation of 7-azaindazolyl-indolyl-maleimides as glycogen synthase kinase-3β (GSK-3β) inhibitors” (Eur J Med Chem, 2013).

Molecules are shown by their SMILES. Calls of active or inactive are those of the source. The rule behind the calls is not given here. A value given as a limit tells only on which side of the number the result lay.

For experiment [1], the target named is T1, Glycogen synthase kinase-3 beta (Homo sapiens, UniProt P49841). Briefly: Inhibition of recombinant GST-tagged GSK-3beta (unknown origin) expressed in Escherichia coli BL21 assessed as phosphate incorporation in CREB.
Target sequence in this assay (P49841 whole entry): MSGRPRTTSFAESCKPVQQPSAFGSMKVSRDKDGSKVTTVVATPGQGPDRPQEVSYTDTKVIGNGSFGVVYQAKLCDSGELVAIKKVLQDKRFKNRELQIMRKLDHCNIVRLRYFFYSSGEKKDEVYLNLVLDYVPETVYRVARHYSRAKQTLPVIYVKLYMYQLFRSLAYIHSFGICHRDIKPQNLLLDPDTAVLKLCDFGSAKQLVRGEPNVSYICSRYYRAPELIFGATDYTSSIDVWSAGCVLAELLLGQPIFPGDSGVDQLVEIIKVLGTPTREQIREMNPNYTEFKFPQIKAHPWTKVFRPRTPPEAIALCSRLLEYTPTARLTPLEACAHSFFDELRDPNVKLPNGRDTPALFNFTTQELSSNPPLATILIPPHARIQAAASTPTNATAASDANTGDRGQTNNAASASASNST
The target of experiment [2] is T1, Glycogen synthase kinase-3 beta. Briefly: Inhibition of recombinant GST-tagged GSK-3beta (unknown origin) expressed in Escherichia coli BL21 assessed as phosphate incorporation in CREB at 20 ug/mL relative to control. A digest of the protocol: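 GST-GSK-3β expressed in E. coli BL21-CodonPlus (DE3), purified by GSTrap and thrombin-cleaved. Activity measured by Z'-LYTE kinase assay at 50 nM final enzyme. Run in triplicate with blanks subtracted. Activity given as pmol phosphate incorporated into CREB per minute or as percent of maximal activity.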
Target sequence in this assay (P49841 whole entry, looked up): as the sequence (P49841 whole entry) above

Experiment [3] shares this target. Description: Inhibition of GSK-3beta in human SH-SY5Y cells assessed as reduction of amyloid beta (25 to 35)-induced Tau hyperphosphorylation at Ser396 at 10 uM incubated for 1 hr prior to amyloid beta (25 to 35) induction measured after 6 hrs by Western blotting analysis. Format: cell-based. A digest of the protocol:
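SH-SY5Y cells (ATCC) in 1:1 DMEM:Ham's F12 with 10% FBS and 1% penicillin/streptomycin, 5% CO2. Grown to ~80% confluence, serum-deprived 12 h, inhibitor added 1 h before Aβ25–35 for another 6 h. Lysed in SDS loading buffer, run on 10% SDS-PAGE, blotted to PVDF, probed with rabbit anti-Tau pS396, ECL detection.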
Target sequence in this assay (P49841 whole entry, looked up): as the sequence (P49841 whole entry) above
A general note: In western blotting, separated proteins are transferred to a membrane and probed.

Experiment [4] addresses Dual specificity mitogen-activated protein kinase kinase 1 (Homo sapiens, UniProt Q02750). Briefly: Inhibition of recombinant MEK1 (unknown origin) expressed in Escherichia coli. In outline:
(§1)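 E. coli-expressed recombinant kinase tested in a Z'-LYTE kinase assay kit.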

Experiment [5] has as its target Mitogen-activated protein kinase 3 (Homo sapiens, UniProt P27361). Briefly: Inhibition of recombinant ERK1 (unknown origin) expressed in Escherichia coli. A digest of the protocol: as §1
The target in a further experiment is T2, Aurora kinase A (Homo sapiens, UniProt O14965).
T2 sequence (O14965 whole entry): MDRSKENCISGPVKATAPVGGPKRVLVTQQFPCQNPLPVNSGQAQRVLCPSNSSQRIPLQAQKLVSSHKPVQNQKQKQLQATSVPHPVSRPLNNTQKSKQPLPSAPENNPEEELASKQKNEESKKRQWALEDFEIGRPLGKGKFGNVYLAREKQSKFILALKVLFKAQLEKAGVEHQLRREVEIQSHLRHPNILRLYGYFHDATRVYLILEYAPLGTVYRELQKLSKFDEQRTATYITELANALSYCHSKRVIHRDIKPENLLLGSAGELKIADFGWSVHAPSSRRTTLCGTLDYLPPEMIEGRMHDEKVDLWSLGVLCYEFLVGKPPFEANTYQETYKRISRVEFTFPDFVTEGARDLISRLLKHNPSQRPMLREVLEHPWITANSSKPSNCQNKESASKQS
Description: Inhibition of recombinant aurora kinase A (unknown origin) expressed in Escherichia coli. In outline: as §1

The target of experiment [6] is T3, Protein kinase C epsilon type (Homo sapiens, UniProt Q02156).
T3 sequence (Q02156 whole entry): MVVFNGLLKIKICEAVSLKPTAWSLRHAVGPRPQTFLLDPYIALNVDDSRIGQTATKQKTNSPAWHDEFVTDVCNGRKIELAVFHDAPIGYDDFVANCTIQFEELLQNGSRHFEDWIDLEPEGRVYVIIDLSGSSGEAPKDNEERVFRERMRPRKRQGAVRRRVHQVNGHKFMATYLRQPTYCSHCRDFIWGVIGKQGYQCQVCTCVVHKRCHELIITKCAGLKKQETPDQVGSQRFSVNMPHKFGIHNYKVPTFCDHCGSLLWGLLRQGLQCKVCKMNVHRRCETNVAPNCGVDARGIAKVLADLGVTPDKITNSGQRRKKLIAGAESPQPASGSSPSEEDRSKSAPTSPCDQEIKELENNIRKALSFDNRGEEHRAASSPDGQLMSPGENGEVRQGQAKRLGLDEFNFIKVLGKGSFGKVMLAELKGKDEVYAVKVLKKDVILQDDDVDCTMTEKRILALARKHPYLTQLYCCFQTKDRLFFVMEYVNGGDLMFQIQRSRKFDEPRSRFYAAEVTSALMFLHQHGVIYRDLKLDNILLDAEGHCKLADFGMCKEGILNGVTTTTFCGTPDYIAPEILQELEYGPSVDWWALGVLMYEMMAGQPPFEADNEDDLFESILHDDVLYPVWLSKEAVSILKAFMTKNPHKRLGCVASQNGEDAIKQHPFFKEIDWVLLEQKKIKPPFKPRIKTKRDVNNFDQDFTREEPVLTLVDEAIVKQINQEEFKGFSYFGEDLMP
Briefly: Inhibition of recombinant PKCE (unknown origin) expressed in baculovirus expression system.

Experiment [7] deals with T4, Inhibitor of nuclear factor kappa-B kinase subunit beta (Homo sapiens, UniProt O14920).
T4 sequence (O14920 whole entry): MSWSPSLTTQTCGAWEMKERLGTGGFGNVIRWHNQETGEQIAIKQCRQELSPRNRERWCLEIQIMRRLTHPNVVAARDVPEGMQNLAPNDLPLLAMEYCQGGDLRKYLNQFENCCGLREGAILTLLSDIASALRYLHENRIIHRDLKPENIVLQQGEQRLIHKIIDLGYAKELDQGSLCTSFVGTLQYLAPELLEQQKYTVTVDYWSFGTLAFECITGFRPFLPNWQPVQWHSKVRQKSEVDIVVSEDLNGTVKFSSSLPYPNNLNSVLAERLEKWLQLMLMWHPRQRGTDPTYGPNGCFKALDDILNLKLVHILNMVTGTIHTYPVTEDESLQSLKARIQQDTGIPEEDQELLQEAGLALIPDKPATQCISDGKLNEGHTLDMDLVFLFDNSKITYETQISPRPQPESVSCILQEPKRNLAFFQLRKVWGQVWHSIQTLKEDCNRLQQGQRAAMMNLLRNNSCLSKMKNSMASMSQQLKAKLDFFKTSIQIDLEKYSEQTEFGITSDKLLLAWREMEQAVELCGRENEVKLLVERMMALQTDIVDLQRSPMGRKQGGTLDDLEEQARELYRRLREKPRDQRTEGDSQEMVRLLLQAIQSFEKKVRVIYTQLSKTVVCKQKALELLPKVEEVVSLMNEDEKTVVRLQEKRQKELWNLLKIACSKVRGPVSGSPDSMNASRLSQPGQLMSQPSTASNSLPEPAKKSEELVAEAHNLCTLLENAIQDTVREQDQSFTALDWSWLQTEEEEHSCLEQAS
Description: Inhibition of recombinant IKK2 (unknown origin) expressed in baculovirus expression system. In outline: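 Recombinant kinase expressed in the Bac-to-Bac baculovirus system, tested in a Z'-LYTE kinase assay kit.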

Mitogen-activated protein kinase 3, sequence (P27361 whole entry): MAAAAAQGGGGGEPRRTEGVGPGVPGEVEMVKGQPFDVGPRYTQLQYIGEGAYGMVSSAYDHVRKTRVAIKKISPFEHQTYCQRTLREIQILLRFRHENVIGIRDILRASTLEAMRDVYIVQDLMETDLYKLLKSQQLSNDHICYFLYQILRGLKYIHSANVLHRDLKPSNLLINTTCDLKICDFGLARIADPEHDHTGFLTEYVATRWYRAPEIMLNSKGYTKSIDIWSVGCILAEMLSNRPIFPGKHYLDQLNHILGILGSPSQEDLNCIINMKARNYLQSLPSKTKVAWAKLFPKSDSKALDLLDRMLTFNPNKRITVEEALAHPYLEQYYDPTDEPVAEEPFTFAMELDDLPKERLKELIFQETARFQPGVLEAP
Dual specificity mitogen-activated protein kinase kinase 1, sequence (Q02750 whole entry): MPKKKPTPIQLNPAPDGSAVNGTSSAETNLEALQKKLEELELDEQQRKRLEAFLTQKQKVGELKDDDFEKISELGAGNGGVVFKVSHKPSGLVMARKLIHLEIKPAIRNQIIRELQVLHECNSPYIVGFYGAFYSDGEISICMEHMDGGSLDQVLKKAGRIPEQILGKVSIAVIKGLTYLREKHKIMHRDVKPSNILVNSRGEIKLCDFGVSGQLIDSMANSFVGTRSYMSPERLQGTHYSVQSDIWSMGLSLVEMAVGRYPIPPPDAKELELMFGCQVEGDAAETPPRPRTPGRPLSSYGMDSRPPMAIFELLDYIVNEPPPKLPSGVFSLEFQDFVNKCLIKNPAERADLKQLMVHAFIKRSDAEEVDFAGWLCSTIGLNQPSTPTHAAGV

`Cn1cc(C2=C(c3nn(CCCN4CCCCC4)c4ncccc34)C(=O)NC2=O)c2ccccc21`: the IC50 in experiment [1] was 2.66 µM.

Regarding `Cn1cc(C2=C(c3nn(CCCCn4ccnc4)c4ncccc34)C(=O)NC2=O)c2ccccc21`, the IC50 in experiment [1] turned out to be 0.96 µM. For the compound `NN1C(=O)C(c2c[nH]c3ccccc23)=C(c2n[nH]c3ncccc23)C1=O`, in experiment [2], the inhibition amounted to 28.6%.

As to `Cn1cc(C2=C(c3nn(CCCO)c4ncccc34)C(=O)NC2=O)c2ccccc21`, the inhibition result in experiment [3] was “Active”. Further, the IC50 in experiment [1] stood at 1.09 µM. `Cn1cc(C2=C(c3nn(CCCCN4CCOCC4)c4ncccc34)C(=O)NC2=O)c2ccccc21`: in experiment [1], the IC50 was 0.46 µM. For `Cn1cc(C2=C(c3nn(CCCN4CCOCC4)c4ncccc34)C(=O)NC2=O)c2ccccc21`, in experiment [3], the inhibition result is “Active”. Moreover, the IC50 in experiment [1] came to 0.75 µM.

Regarding `NC(=S)NN1C(=O)C(c2c[nH]c3ccccc23)=C(c2n[nH]c3ncccc23)C1=O`, in experiment [2], the inhibition is 33.7%. Take `CN1CCN(CCCn2nc(C3=C(c4cn(C)c5ccccc45)C(=O)NC3=O)c3cccnc32)CC1`: in experiment [1], the IC50 was 3.34 µM. In the case of `O=C1C(c2c[nH]c3ccccc23)=C(c2n[nH]c3ncccc23)C(=O)N1c1ccccc1`, in experiment [2], the inhibition was found to be 4.14%. For the compound `CN(C)CCCn1nc(C2=C(c3cn(C)c4ccccc34)C(=O)NC2=O)c2cccnc21`, the IC50 in experiment [1] is 5.69 µM. On the same count and under the same terms, the figure for `C=Cn1cc(C2=C(c3nn(CCCN4CCOCC4)c4ncccc34)C(=O)NC2=O)c2ccccc21` is 8.84 µM; for `C=CCn1cc(C2=C(c3nn(CCCN4CCOCC4)c4ncccc34)C(=O)NC2=O)c2ccccc21` it is 0.96 µM. As to `CC(C)CN1C(=O)C(c2c[nH]c3ccccc23)=C(c2n[nH]c3ncccc23)C1=O`, the inhibition in experiment [2] stood at 45.7%. On to `O=C1NC(=O)C(c2nn(CCCN3CCOCC3)c3ncccc23)=C1c1c[nH]c2ccccc12`, for which, in experiment [3], the inhibition result is “Active”. The IC50 in experiment [1] is 0.83 µM. The like results for `O=C1NC(=O)C(c2nn(CCCN3CCOCC3)c3ncccc23)=C1c1cn(CCCN2CCOCC2)c2ccccc12` were, in that order, “inactive” and 1.29 µM. In the case of `Cn1cc(C2=C(c3nn(CCn4ccnc4)c4ncccc34)C(=O)NC2=O)c2ccccc21`, the IC50 in experiment [4] was above 40 µM; in experiment [5] it was above 40 µM; in experiment [1], 0.81 µM; on Aurora kinase A, above 40 µM; in experiment [6], above 40 µM; in experiment [7], above 40 µM. The inhibition entry in experiment [3] was “Active”. `CC(C)n1cc(C2=C(c3nn(CCCN4CCOCC4)c4ncccc34)C(=O)NC2=O)c2ccccc21`: the IC50 in experiment [4] was above 40 µM; in experiment [5], above 40 µM; in experiment [1], 0.38 µM; on Aurora kinase A it was above 40 µM; in experiment [6], above 40 µM; in experiment [7] it was above 40 µM. For the same compound, the inhibition result in experiment [3] is “Active”. In the case of `O=C1NC(=O)C(c2nn(CCCN3CCOCC3)c3ncccc23)=C1c1cn(CCCn2ccnc2)c2ccccc12`, the inhibition result in experiment [3] is “inactive”. The IC50 in experiment [1] was determined as 0.68 µM. `O=C1NC(=O)C(c2nn(CCCN3CCOCC3)c3ncccc23)=C1c1cn(Cc2ccccc2)c2ccccc12`: the IC50 in experiment [1] stood at 1.9 µM. Still for that read-out and setting: the figure for `Cn1cc(C2=C(c3nn(CCCn4ccnc4)c4ncccc34)C(=O)NC2=O)c2ccccc21` is 4.89 µM; for `Cn1cc(C2=C(c3n[nH]c4ncccc34)C(=O)NC2=O)c2ccccc21` it is 12.3 µM. For the compound `O=CNN1C(=O)C(c2c[nH]c3ccccc23)=C(c2n[nH]c3ncccc23)C1=O`, the inhibition in experiment [2] was -7.42%. The same measure, in the same setting: the value for `COC(=O)CN1C(=O)C(c2c[nH]c3ccccc23)=C(c2n[nH]c3ncccc23)C1=O` was 51.5%. For the compound `Cn1cc(C2=C(c3nn(CCN4CCOCC4)c4ncccc34)C(=O)NC2=O)c2ccccc21`, the IC50 in experiment [4] was above 40 µM; in experiment [5], above 40 µM; in experiment [1], 0.36 µM; at Aurora kinase A it was above 40 µM; in experiment [6], above 40 µM; in experiment [7] it was above 40 µM. In addition, the inhibition result in experiment [3] was “Active”. Consider `O=C1NC(=O)C(c2n[nH]c3ncccc23)=C1c1c[nH]c2ccccc12`, for which the IC50 in experiment [1] worked out at 7.31 µM.

As for `NC(=O)NN1C(=O)C(c2c[nH]c3ccccc23)=C(c2n[nH]c3ncccc23)C1=O`, in experiment [2], the inhibition is -6.81%.

What is called IC50 is the midpoint of a concentration-inhibition curve. By inhibition is commonly meant the drop in the measured response relative to a control, in per cent.
